Measured values published in ChEMBL document CHEMBL3286247, “Expansion of Antibacterial Spectrum of Muraymycins toward Pseudomonas aeruginosa” (ACS Med Chem Lett, 2014).
Converted amounts (≈) assume the structure as drawn.

What was measured:
Pseudomonas aeruginosa [1] = experiment: Antibacterial activity against Pseudomonas aeruginosa PAO1 assessed as growth inhibition after 20 hrs by microdilution method; format: functional; details: PAO1, 20 h
Method in brief: (§1)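 Broth microdilution per CLSI in cation-adjusted Mueller-Hinton broth, using serial 2-fold compound dilutions. Each strain was inoculated at 5 × 10⁴ CFU per well in 0.1 mL. Plates were incubated at 35 °C for 20 h, and the MIC was then scored.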

[2] = Inhibition of Staphylococcus aureus MraY by fluorescence assay
Method in brief: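 Purified S. aureus MraY was given UDP-MurNAc-dansylpentapeptide as substrate. Formation of dansylated lipid I was followed by fluorescence enhancement (excitation 355 nm, emission 535 nm).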

Pseudomonas aeruginosa [3] = experiment: Antibacterial activity against Pseudomonas aeruginosa YY165 deltamexB mutant assessed as growth inhibition after 20 hrs by microdilution method; format: functional; details: YY165, 20 h
Method in brief: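 Broth microdilution per CLSI in cation-adjusted Mueller–Hinton broth; serial 2-fold compound dilutions inoculated with 5 × 10⁴ CFU per well (0.1 mL), incubated 35 °C for 20 h, then MIC scored. Strain YY165 is a MexB deletion mutant lacking the inner-membrane transporter of the MexAB-OprM efflux system.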

Pseudomonas aeruginosa [4] = experiment: Antibacterial activity against Pseudomonas aeruginosa ATCC 25619 assessed as growth inhibition after 20 hrs by microdilution method; format: functional; details: ATCC 25619, 20 h; method in brief: as §1
Pseudomonas aeruginosa [5] = experiment: Antibacterial activity against clinical isolate Pseudomonas aeruginosa SR27156 assessed as growth inhibition after 20 hrs by microdilution method; format: functional; details: SR27156, 20 h; method in brief: as §1
Pseudomonas aeruginosa [6] = experiment: Antibacterial activity against Pseudomonas aeruginosa ATCC 27853 assessed as growth inhibition after 20 hrs by microdilution method; format: functional; details: ATCC 27853, 20 h; method in brief: as §1
[7] = Metabolic stability in rat liver microsomes assessed as compound remaining at 2 uM after 30 mins incubation by LC-MS/MS analysis
[8] = Metabolic stability in human liver microsomes assessed as compound remaining at 2 uM after 30 mins incubation by LC-MS/MS analysis
HepG2 = experiment: Cytotoxicity against human HepG2 cells; format: functional, cell-based

CCCCCCCCCCCCCCCCC(=O)N[C@@H](CCCNC(=N)N)C(=O)NCCCN[C@H](C(=O)O)[C@H](O[C@@H]1O[C@H](CN)[C@@H](O)[C@H]1O)[C@H]1O[C@@H](n2ccc(=O)[nH]c2=O)[C@H](O)[C@@H]1O
MIC (Pseudomonas aeruginosa [1]): 16 µg/mL (≈ 17.5 µM) | IC50 [2]: 1.6 nM | MIC (Pseudomonas aeruginosa [3]): 8 µg/mL (≈ 8.75 µM) | MIC (Pseudomonas aeruginosa [4]): 16 µg/mL (≈ 17.5 µM) | MIC (Pseudomonas aeruginosa [5]): 16 µg/mL (≈ 17.5 µM) | MIC (Pseudomonas aeruginosa [6]): 32 µg/mL (≈ 35 µM) | remaining at 0.5 h, 2 µM [7]: 81.1% | remaining at 0.5 h, 2 µM [8]: 89.5%

CCCCCCCCCCCCCCCCNC(=O)[C@@H](NCCCNC(=O)[C@@H](N)CCCNC(=N)N)[C@H](O[C@@H]1O[C@H](CN)[C@@H](O)[C@H]1O)[C@H]1O[C@@H](n2ccc(=O)[nH]c2=O)[C@H](O)[C@@H]1O
MIC (Pseudomonas aeruginosa [1]): 32 µg/mL (≈ 36.2 µM) | IC50 [2]: 12.2 nM | MIC (Pseudomonas aeruginosa [3]): 16 µg/mL (≈ 18.1 µM) | MIC (Pseudomonas aeruginosa [4]): 16 µg/mL (≈ 18.1 µM) | MIC (Pseudomonas aeruginosa [5]): 16 µg/mL (≈ 18.1 µM) | MIC (Pseudomonas aeruginosa [6]): 16 µg/mL (≈ 18.1 µM)

CCCCCCCCCCCCCCCCC(=O)N[C@@H](CCCNC(=N)N)C(=O)NCCCN[C@H](C(=O)NCCCCNC(=N)N)[C@H](O[C@@H]1O[C@H](CN)[C@@H](O)[C@H]1O)[C@H]1O[C@@H](n2ccc(=O)[nH]c2=O)[C@H](O)[C@@H]1O
MIC (Pseudomonas aeruginosa [1]): 4 µg/mL (≈ 3.9 µM) | IC50 [2]: 0.6 nM | MIC (Pseudomonas aeruginosa [3]): 4 µg/mL (≈ 3.9 µM) | MIC (Pseudomonas aeruginosa [4]): 8 µg/mL (≈ 7.8 µM) | MIC (Pseudomonas aeruginosa [5]): 8 µg/mL (≈ 7.8 µM) | MIC (Pseudomonas aeruginosa [6]): 8 µg/mL (≈ 7.8 µM) | IC50 (HepG2): 34 µg/mL (≈ 33.1 µM) | remaining at 0.5 h, 2 µM [7]: 69.8% | remaining at 0.5 h, 2 µM [8]: 86.9%

CC(C)C[C@H](NC(=O)[C@@H](NC(=O)N[C@H](C(=O)O)C(C)C)[C@@H]1CCNC(=N)N1)C(=O)NCCCN[C@H](C(=O)O)[C@H](O[C@@H]1O[C@H](CN)[C@@H](O)[C@H]1O)[C@H]1O[C@@H](n2ccc(=O)[nH]c2=O)[C@H](O)[C@@H]1O [MURAMYCIN D2]
MIC (Pseudomonas aeruginosa [1]): > 64 µg/mL | IC50 [2]: 2.8 nM | MIC (Pseudomonas aeruginosa [3]): 64 µg/mL (≈ 69.9 µM) | MIC (Pseudomonas aeruginosa [4]): 64 µg/mL (≈ 69.9 µM) | MIC (Pseudomonas aeruginosa [5]): 32 µg/mL (≈ 34.9 µM) | MIC (Pseudomonas aeruginosa [6]): > 64 µg/mL
